For two compounds, MIC and Activity results are on record in ChEMBL document CHEMBL1158956, “Biologically active metabolites from Xenorhabdus spp., Part 2. Benzopyran-1-one derivatives with gastroprotective activity” (1991).

The structures appear in SMILES notation. Values after ≈ are worked out from the molar mass of the structure shown. Active and inactive are the calls of the source. Some results are limits rather than exact numbers.

One assay has as its system Corynebacterium xerosis. Kind of assay: Antimicrobial activity against Corynebacterium xerosis NCTC 9755. It counts as functional. The essentials:
(§1)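 MIC by blood agar screen: DST agar with 10% defibrinated horse blood; inocula were undiluted overnight broth cultures; plates incubated aerobically overnight at 37°.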

The next assay relates to Streptococcus sanguinis. Kind of assay: Antimicrobial activity against Streptococcus sanguis ATCC 10556. Type of assay: functional. The essentials: as §1
A further assay relates to Acinetobacter lwoffii. Kind of assay: Antimicrobial activity against Acinetobacter lwoffii BRL 2400. It counts as functional. The essentials: as §1
For a further assay, the system named is Micrococcus luteus. Kind of assay: Antimicrobial activity against Sarcina lutea ATCC 8740. It counts as functional. The essentials: as §1
Assay [1] concerns Rattus norvegicus. Kind of assay: Antiulcerogenic activity in stress-induced Wistar rat assessed as protection from ulcer at 25 mg/kg, po. It counts as functional.
Assay [2] deals with Rattus norvegicus. Kind of assay: Antiulcerogenic activity in stress-induced Wistar rat assessed as protection from ulcer at 5 mg/kg, po. Type of assay: functional.
Another assay deals with Aspergillus fumigatus. The experiment in a line: Antimicrobial activity against Aspergillus fumigatus at […] after 2 days by tube dilution method. Type of assay: functional, organism-based. The essentials: (§2)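 Tube dilution MIC in defined medium (Yeast Nitrogen Base + 1% glucose) and complex medium (Sabouraud's glucose broth); compound dissolved in DMSO, final DMSO <1%; tenfold dilutions 100 to 0.1 μg/ml; inoculum 10^4 spores/ml; 2 days at 37°.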

In a further assay the test system is Aspergillus niger. The experiment in a line: Antimicrobial activity against Aspergillus niger at […] after 2 days by tube dilution method. Type of assay: functional, organism-based. The essentials:
as §2

In assay [3] the test system is Rattus norvegicus. The experiment in a line: Antiulcerogenic activity in stress-induced Wistar rat assessed as protection from ulcer at 10 mg/kg, po. It counts as functional.
For the next assay, the system named is Streptococcus pyogenes. Kind of assay: Antimicrobial activity against Streptococcus pyogenes CN10. Type of assay: functional. The essentials:
as §1

The next assay concerns Klebsiella aerogenes. Kind of assay: Antimicrobial activity against Klebsiella aerogenes A. It counts as functional. The essentials: as §1
A further assay relates to Citrobacter freundii. The experiment in a line: Antimicrobial activity against Citrobacter freundii ES. Type of assay: functional. The essentials:
as §1

The subject of the next assay is Candida parapsilosis. The experiment in a line: Antimicrobial activity against Candida parapsilosis at 128 ug/ml after 2 days by twofold dilution method. Type of assay: functional, organism-based. The essentials: (§3)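 Microtiter MIC with twofold dilutions in defined (Yeast Nitrogen Base + 1% glucose) and complex (Sabouraud's glucose) broth; compound from DMSO stock, final DMSO <1%; inocula 10^3 and 10^5 cells/ml; incubated 2 days at 37°.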

The test system of another assay is Priestia megaterium. The experiment in a line: Antimicrobial activity against Bacillus megaterium NCIB 9376. Type of assay: functional. The essentials:
as §1

The subject of assay [4] is Trichophyton mentagrophytes. Kind of assay: Antimicrobial activity against Trichophyton mentagrophytes at 128 ug/ml after 11 days by twofold dilution method. Type of assay: functional, organism-based.
The subject of the next assay is Salmonella typhimurium. Kind of assay: Antimicrobial activity against Salmonella Typhimurium CT10. Type of assay: functional, Salmonella enterica subsp. enterica serovar Typhimurium. The following applies: Salmonella enterica. The essentials:
as §1

Assay [5] has as its system Escherichia coli. Kind of assay: Antimicrobial activity against Escherichia coli DCO. It counts as functional. The essentials:
as §1

Assay [6] has as its system Escherichia coli. Kind of assay: Antimicrobial activity against Escherichia coli 10418. Type of assay: functional. The essentials:
as §1

In assay [7] the test system is Escherichia coli. The experiment in a line: Antimicrobial activity against Escherichia coli ESS. It counts as functional. The essentials: as §1
The next assay deals with Trichophyton rubrum. Kind of assay: Antimicrobial activity against Trichophyton rubrum at 128 ug/ml after 11 days by twofold dilution method. It counts as functional, organism-based.
For a further assay, the system named is Pseudomonas aeruginosa. The experiment in a line: Antimicrobial activity against Pseudomonas aeruginosa 1771P. It counts as functional. The essentials: as §1
The subject of assay [8] is Staphylococcus aureus. Kind of assay: Antimicrobial activity against Staphylococcus aureus Oxford NCTC 6571. Type of assay: functional. The essentials:
as §1

The subject of assay [9] is Staphylococcus aureus. Kind of assay: Antimicrobial activity against Staphylococcus aureus V573. Type of assay: functional. The essentials: as §1
The subject of another assay is Proteus mirabilis. The experiment in a line: Antimicrobial activity against Proteus mirabilis C977. It counts as functional. The essentials: as §1
In a further assay the test system is Enterobacter cloacae. The experiment in a line: Antimicrobial activity against Enterobacter cloacae N1. It counts as functional. The essentials: as §1
The next assay has as its system Candida albicans. The experiment in a line: Antimicrobial activity against Candida albicans at 128 ug/ml after 2 days by twofold dilution method. It counts as functional, organism-based. The essentials:
as §3

The next assay relates to Cryptococcus neoformans. Kind of assay: Antimicrobial activity against Cryptococcus neoformans. Type of assay: functional. The essentials:
as §3

For orientation: MIC means the smallest concentration in the dilution series that meets the test's criterion for growth inhibition. High values mean a less susceptible organism, low ones a more susceptible organism. As for `CC(C)CC(NC(=O)C(O)C(O)C1CCCN1)C1Cc2cccc(O)c2C(=O)O1` (stereo unspecified) [XENOCOUMACIN 2], the MIC was 5 µg/mL (≈ 12.3 µM) against Corynebacterium xerosis; 10 µg/mL (≈ 24.6 µM) against Streptococcus sanguinis; 5 µg/mL (≈ 12.3 µM) in the assay on Acinetobacter lwoffii; 5 µg/mL (≈ 12.3 µM) against Micrococcus luteus; 5 µg/mL (≈ 12.3 µM) against Streptococcus pyogenes; over 100 µg/mL against Klebsiella aerogenes. The MIC with Citrobacter freundii was over 100 µg/mL; in the assay on Priestia megaterium, 5 µg/mL (≈ 12.3 µM); in the assay with Salmonella typhimurium, over 100 µg/mL; against Escherichia coli [5], over 100 µg/mL; against Escherichia coli [6] it was 50 µg/mL (≈ 123 µM); against Escherichia coli [7], 2.5 µg/mL (≈ 6.15 µM). Besides, the MIC was over 100 µg/mL in the assay on Pseudomonas aeruginosa; 5 µg/mL (≈ 12.3 µM) in the assay with Staphylococcus aureus [8]; over 100 µg/mL in the assay on Staphylococcus aureus [9]; over 100 µg/mL in the assay with Proteus mirabilis; over 100 µg/mL in the assay on Enterobacter cloacae. The results for the Activity with Rattus norvegicus [1], in the assay with Rattus norvegicus [2] and with Rattus norvegicus [3] were 70%, 26% and 61%, respectively. Besides, the outcome (in the assay on Aspergillus fumigatus; in the assay on Aspergillus niger; in the assay on Candida parapsilosis; in assay [4]; in the assay on Trichophyton rubrum; in the assay with Candida albicans) was inactive.
In the case of `CC(C)CC(NC(=O)C(O)C(O)C(N)CCCNC(=N)N)C1Cc2cccc(O)c2C(=O)O1` (stereo unspecified) [XENOCOUMACIN 1], the MIC against Corynebacterium xerosis turned out to be 1 µg/mL (≈ 2.15 µM); against Streptococcus sanguinis, 10 µg/mL (≈ 21.5 µM); against Acinetobacter lwoffii it was 2.5 µg/mL (≈ 5.37 µM); against Micrococcus luteus, 1 µg/mL (≈ 2.15 µM); against Cryptococcus neoformans it was 0.125 µg/mL (≈ 0.268 µM); in the assay with Streptococcus pyogenes, 1 µg/mL (≈ 2.15 µM). The MIC against Klebsiella aerogenes is over 100 µg/mL; with Citrobacter freundii, over 100 µg/mL; in the assay on Priestia megaterium, 2.5 µg/mL (≈ 5.37 µM); against Salmonella typhimurium, over 100 µg/mL; against Escherichia coli [5] it was 10 µg/mL (≈ 21.5 µM); against Escherichia coli [6], 2.5 µg/mL (≈ 5.37 µM). For the same compound, the MIC against Escherichia coli [7] is 0.5 µg/mL (≈ 1.07 µM); in the assay on Pseudomonas aeruginosa it was over 100 µg/mL; against Staphylococcus aureus [8], 10 µg/mL (≈ 21.5 µM); against Staphylococcus aureus [9], 25 µg/mL (≈ 53.7 µM); against Proteus mirabilis, over 100 µg/mL; against Enterobacter cloacae it was over 100 µg/mL. Moreover, the Activity with Rattus norvegicus [1] turned out to be 74%; in the assay with Rattus norvegicus [3], 8%.
